Reference: ChEMBL document CHEMBL1153525, “Adenosine A2A receptor-antagonist/dopamine D2 receptor-agonist bivalent ligands as pharmacological tools to detect A2A-D2 receptor heteromers” (J Med Chem, 2009)
pKi: −log10 of the molar value. The source made the active and inactive calls. The rule behind the calls is not given here.

Experiments:
[1] = Displacement of [3H]YM09151-2 from D2R (long isoform) dimer in lamb striatum membrane high affinity macroscopic equilibrium dissociation constant by scintillation counting; assay type: cell membranes, Ovis aries
How it was run: (§1)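 Lamb striatal membranes (0.3-0.5 mg protein/mL) were incubated 2 h at 25 °C in 50 mM Tris-HCl pH 7.4 with 10 mM MgCl2 and 2 U/mL ADA. Radioligand was 2.1 nM [3H]ZM241385 (A2AR) or 0.9 nM [3H]YM09151-2 (D2R), against 11 competitor concentrations from 0.1 nM to 50 μM in triplicate. Nonspecific binding used 50 μM unlabeled radioligand. After GF/C filtration, counts were fitted to a two-state dimer model for KDB1 and KDB2; three experiments.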

[2] = Displacement of [3H]YM09151-2 from D2R (long isoform) dimer in lamb striatum membrane low affinity macroscopic equilibrium dissociation constant by scintillation counting; assay type: cell membranes, Ovis aries; how it was run: as §1
[3] = molecular target: Adenosine A2A receptor (Homo sapiens) (UniProt P29274); assay: Displacement of [3H]ZM241385 from human A2aR expressed in mouse Ltk cells at 1 uM by scintillation counting relative to control; assay type: cell-based
How it was run: (§2)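 Mouse Ltk fibroblasts were transiently transfected with human A2AR, human D2R (long isoform) or both, and membranes were prepared 48 h later. Membranes were incubated 2 h at 25 °C in 50 mM Tris-HCl pH 7.4 with 10 mM MgCl2 and 2 U/mL ADA, plus 2.1 nM [3H]ZM241385 or 1.9 nM [3H]YM09151-2 and 1 μM test compound. Bound ligand was counted after filtration and expressed as % of specific binding without displacer; three independent experiments.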
Target sequence in this assay (P29274 whole entry, canonical isoform): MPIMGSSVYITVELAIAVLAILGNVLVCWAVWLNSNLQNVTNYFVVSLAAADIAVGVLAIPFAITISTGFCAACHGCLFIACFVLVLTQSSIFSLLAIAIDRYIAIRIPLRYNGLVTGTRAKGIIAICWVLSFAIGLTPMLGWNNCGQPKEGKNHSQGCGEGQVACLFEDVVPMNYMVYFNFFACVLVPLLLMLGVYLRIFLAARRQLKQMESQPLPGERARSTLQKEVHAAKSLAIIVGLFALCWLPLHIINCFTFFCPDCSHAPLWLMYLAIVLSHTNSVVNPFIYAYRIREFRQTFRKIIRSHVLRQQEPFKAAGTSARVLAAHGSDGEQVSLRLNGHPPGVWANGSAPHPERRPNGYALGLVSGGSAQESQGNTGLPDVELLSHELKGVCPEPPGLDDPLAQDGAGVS

[4] = molecular target: Adenosine A2A receptor (Homo sapiens) (UniProt P29274); assay: Displacement of [3H]ZM241385 from human A2aR expressed in mouse Ltk cells by scintillation counting relative to control; assay type: cell-based; how it was run: as §2
Target sequence in this assay (P29274 whole entry, canonical isoform): as above

[5] = molecular target: D(2) dopamine receptor (Homo sapiens) (UniProt P14416); assay: Displacement of [3H]YM09151-2 from human D2R expressed in mouse Ltk cells by scintillation counting relative to control; assay type: cell-based; how it was run: as §2
D(2) dopamine receptor (Homo sapiens), sequence (P14416 whole entry): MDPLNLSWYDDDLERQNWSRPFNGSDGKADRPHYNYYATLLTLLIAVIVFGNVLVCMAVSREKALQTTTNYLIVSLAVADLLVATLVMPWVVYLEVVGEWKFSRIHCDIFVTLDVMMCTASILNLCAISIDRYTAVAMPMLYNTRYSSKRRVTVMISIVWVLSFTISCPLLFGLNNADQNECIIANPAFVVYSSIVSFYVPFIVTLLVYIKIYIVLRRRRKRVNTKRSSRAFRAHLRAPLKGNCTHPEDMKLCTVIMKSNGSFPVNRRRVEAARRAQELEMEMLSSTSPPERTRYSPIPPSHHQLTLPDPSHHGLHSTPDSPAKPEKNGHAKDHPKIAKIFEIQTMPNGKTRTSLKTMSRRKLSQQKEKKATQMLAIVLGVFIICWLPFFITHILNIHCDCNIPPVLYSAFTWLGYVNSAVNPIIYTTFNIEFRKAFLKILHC

[6] = molecular target: Adenosine A2A receptor (Homo sapiens) (UniProt P29274); assay: Displacement of [3H]ZM241385 from human A2AR expressed in mouse Ltk cells at 1 uM by scintillation counting relative to control
Target sequence in this assay (P29274 whole entry, looked up, canonical isoform): as the sequence (P29274 whole entry, canonical isoform) above

[7] = test system: Dopamine D2 receptor (Homo sapiens); assay: Displacement of [3H]YM09151-2 from human A2aR/D2R (long isoform) heteromer expressed in mouse Ltk cells by scintillation counting
[8] = molecular target: Adenosine A2A receptor (Homo sapiens) (UniProt P29274); assay: Displacement of [3H]ZM241385 from human A2aR/D2R (long isoform) heteromer expressed in mouse Ltk cells by scintillation counting; assay type: cell-based; how it was run: as §2
Target sequence in this assay (P29274 whole entry, canonical isoform): as above

[9] = molecular target: Adenosine A2A receptor (Homo sapiens) (UniProt P29274); assay: Displacement of [3H]ZM241385 from human A2aR/D2R (long isoform) coexpressed in mouse Ltk cells by scintillation counting; assay type: cell-based; how it was run: as §2
Target sequence in this assay (P29274 whole entry, canonical isoform): as above

[10] = Displacement of [3H]ZM241385 from A2aR dimer in lamb striatum membrane assessed as high affinity macroscopic equilibrium dissociation constant by scintillation counting; assay type: cell membranes, Ovis aries; how it was run: as §1

pKi [1] | pKi [2] | Activity [7] | Activity [8] | Activity [9] | pKi [10] | also measured | SMILES
7.96 | 4.82 | Active |  |  |  | Activity [3]: Active; Activity [4]: inactive; Activity [5]: inactive; Activity [6]: Active | CCCN(CCc1ccc(NC(=O)CCC(N)C(=O)NCCCCC(NC(=O)CCC(=O)NCCOCCOCCNC(=O)C(CCCCNC(C)=O)NC(C)=O)C(N)=O)cc1)C1CCc2c(O)cccc2C1 (stereo not given)
 |  | Active |  |  |  |  | CCCN(CCc1ccc(NC(=O)CCC(N)C(=O)NCCCCC(NC(=O)CCC(=O)NCCOCCOCCNC(=O)CCC(=O)NCCOCCOCCNC(=O)CCC(=O)NCCOCCOCCNC(=O)CCC(=O)NCCOCCOCCNC(=O)CCC(=O)NCCOCCOCCNC(=O)CCC(=O)NCCOCCOCCNC(=O)CCC(=O)NCCOCCOCCNC(=O)C(CCCCNC(C)=O)NC(C)=O)C(N)=O)cc1)C1CCc2c(O)cccc2C1 (stereo not given)
7.96 | 4.92 | Active |  |  |  |  | CCCN(CCc1ccc(NC(=O)CCC(N)C(=O)NCCCCC(NC(=O)CCC(=O)NCCOCCOCCNC(=O)CCC(=O)NCCOCCOCCNC(=O)C(CCCCNC(C)=O)NC(C)=O)C(N)=O)cc1)C1CCc2c(O)cccc2C1 (stereo not given)
 |  | Active | Active | Active |  |  | CCCN(CCc1ccc(NC(=O)CCC(N)C(=O)NCCCCC(NC(=O)CCC(=O)NCCOCCOCCNC(=O)CCC(=O)NCCOCCOCCNC(=O)CCC(=O)NCCOCCOCCNC(=O)CCC(=O)NCCOCCOCCNC(=O)CCC(=O)NCCOCCOCCNC(=O)CCC(=O)NCCOCCOCCNC(=O)C(CCCCNC(=O)C(N)CCCCNC(=O)COc2ccc(-c3nc4c([nH]3)c(=O)n(CCC)c(=O)n4CCC)cc2)NC(C)=O)C(N)=O)cc1)C1CCc2c(O)cccc2C1 (stereo not given)
9.00 | 5.05 | Active | Active | Active | 7.26 |  | CCCN(CCc1ccc(NC(=O)CCC(N)C(=O)NCCCCC(NC(=O)C(CCCCNC(=O)C(N)CCCCNC(=O)COc2ccc(-c3nc4c([nH]3)c(=O)n(CCC)c(=O)n4CCC)cc2)NC(C)=O)C(N)=O)cc1)C1CCc2c(O)cccc2C1 (stereo not given)
 |  | Active |  |  |  |  | CCCN(CCc1ccc(NC(=O)CCC(N)C(=O)NCCCCC(NC(=O)CCC(=O)NCCOCCOCCNC(=O)CCC(=O)NCCOCCOCCNC(=O)CCC(=O)NCCOCCOCCNC(=O)CCC(=O)NCCOCCOCCNC(=O)C(CCCCNC(C)=O)NC(C)=O)C(N)=O)cc1)C1CCc2c(O)cccc2C1 (stereo not given)
7.89 | 5.05 | Active |  |  |  | Activity [3]: Active; Activity [4]: inactive; Activity [5]: inactive; Activity [6]: Active | CCCN(CCc1ccc(NC(=O)CCC(N)C(=O)NCCCCC(NC(=O)CCC(=O)NCCOCCOCCNC(=O)CCC(=O)NCCOCCOCCNC(=O)CCC(=O)NCCOCCOCCNC(=O)C(CCCCNC(C)=O)NC(C)=O)C(N)=O)cc1)C1CCc2c(O)cccc2C1 (stereo not given)
 |  | Active | Active | Active |  | Activity [5]: inactive | CCCN(CCc1ccc(NC(=O)CCC(N)C(=O)NCCCCC(NC(=O)CCC(=O)NCCOCCOCCNC(=O)CCC(=O)NCCOCCOCCNC(=O)CCC(=O)NCCOCCOCCNC(=O)CCC(=O)NCCOCCOCCNC(=O)CCC(=O)NCCOCCOCCNC(=O)CCC(=O)NCCOCCOCCNC(=O)CCC(=O)NCCOCCOCCNC(=O)C(CCCCNC(=O)C(N)CCCCNC(=O)COc2ccc(-c3nc4c([nH]3)c(=O)n(CCC)c(=O)n4CCC)cc2)NC(C)=O)C(N)=O)cc1)C1CCc2c(O)cccc2C1 (stereo not given)
 |  |  | 17% |  |  |  | CCCn1c(=O)c2[nH]c(-c3ccc(OCC(=O)NCCCCC(N)C(=O)NCCCCC(NC(C)=O)C(=O)NCCOCCOCCNC(=O)CCC(=O)NCCOCCOCCNC(=O)CCC(=O)NCCOCCOCCNC(=O)CCC(=O)NCCOCCOCCNC(=O)CCC(=O)NCCOCCOCCNC(=O)CCC(=O)NCCOCCOCCNC(=O)CCC(=O)NCCOCCOCCNC(=O)CCC(=O)NC(CCCCNC(C)=O)C(N)=O)cc3)nc2n(CCC)c1=O (stereo not given)
 |  | Active |  |  |  |  | CCCN(CCc1ccc(NC(=O)CCC(N)C(=O)NCCCCC(NC(=O)CCC(=O)NCCOCCOCCNC(=O)CCC(=O)NCCOCCOCCNC(=O)CCC(=O)NCCOCCOCCNC(=O)CCC(=O)NCCOCCOCCNC(=O)CCC(=O)NCCOCCOCCNC(=O)C(CCCCNC(C)=O)NC(C)=O)C(N)=O)cc1)C1CCc2c(O)cccc2C1 (stereo not given)
8.40 | 5.05 | Active |  |  |  |  | CCCN(CCc1ccc(NC(=O)CCC(N)C(=O)NCCCCC(NC(=O)C(CCCCNC(C)=O)NC(C)=O)C(N)=O)cc1)C1CCc2c(O)cccc2C1 (stereo not given)
 |  | Active | Active | Active |  |  | CCCN(CCc1ccc(NC(=O)CCC(N)C(=O)NCCCCC(NC(=O)CCC(=O)NCCOCCOCCNC(=O)CCC(=O)NCCOCCOCCNC(=O)CCC(=O)NCCOCCOCCNC(=O)CCC(=O)NCCOCCOCCNC(=O)C(CCCCNC(=O)C(N)CCCCNC(=O)COc2ccc(-c3nc4c([nH]3)c(=O)n(CCC)c(=O)n4CCC)cc2)NC(C)=O)C(N)=O)cc1)C1CCc2c(O)cccc2C1 (stereo not given)
 |  |  | 58% |  | 6.80 |  | CCCn1c(=O)c2[nH]c(-c3ccc(OCC(=O)NCCCCC(N)C(=O)NCCCCC(NC(C)=O)C(=O)NC(CCCCNC(C)=O)C(N)=O)cc3)nc2n(CCC)c1=O (stereo not given)
 |  |  |  |  | 6.44 | Activity [3]: Active; Activity [6]: Active | CCCn1c(=O)c2[nH]c(-c3ccc(OCC(=O)NCCCCC(N)C(=O)NCCCCC(NC(C)=O)C(=O)NCCOCCOCCNC(=O)CCC(=O)NCCOCCOCCNC(=O)CCC(=O)NCCOCCOCCNC(=O)CCC(=O)NC(CCCCNC(C)=O)C(N)=O)cc3)nc2n(CCC)c1=O (stereo not given)
 |  | Active |  |  |  |  | CCCN(CCc1ccc(NC(=O)CCC(N)C(=O)NCCCCC(NC(=O)CCC(=O)NCCOCCOCCNC(=O)CCC(=O)NCCOCCOCCNC(=O)CCC(=O)NCCOCCOCCNC(=O)CCC(=O)NCCOCCOCCNC(=O)CCC(=O)NCCOCCOCCNC(=O)CCC(=O)NCCOCCOCCNC(=O)C(CCCCNC(C)=O)NC(C)=O)C(N)=O)cc1)C1CCc2c(O)cccc2C1 (stereo not given)
 |  |  |  |  | 6.57 |  | CCCn1c(=O)c2[nH]c(-c3ccc(OCC(=O)NCCCCC(N)C(=O)NCCCCC(NC(C)=O)C(=O)NCCOCCOCCNC(=O)CCC(=O)NCCOCCOCCNC(=O)CCC(=O)NC(CCCCNC(C)=O)C(N)=O)cc3)nc2n(CCC)c1=O (stereo not given)
 |  | Active | Active | Active |  |  | CCCN(CCc1ccc(NC(=O)CCC(N)C(=O)NCCCCC(NC(=O)CCC(=O)NCCOCCOCCNC(=O)CCC(=O)NCCOCCOCCNC(=O)CCC(=O)NCCOCCOCCNC(=O)CCC(=O)NCCOCCOCCNC(=O)CCC(=O)NCCOCCOCCNC(=O)C(CCCCNC(=O)C(N)CCCCNC(=O)COc2ccc(-c3nc4c([nH]3)c(=O)n(CCC)c(=O)n4CCC)cc2)NC(C)=O)C(N)=O)cc1)C1CCc2c(O)cccc2C1 (stereo not given)
8.96 | 5.85 | Active | Active | Active | 7.10 |  | CCCN(CCc1ccc(NC(=O)CCC(N)C(=O)NCCCCC(NC(=O)CCC(=O)NCCOCCOCCNC(=O)CCC(=O)NCCOCCOCCNC(=O)C(CCCCNC(=O)C(N)CCCCNC(=O)COc2ccc(-c3nc4c([nH]3)c(=O)n(CCC)c(=O)n4CCC)cc2)NC(C)=O)C(N)=O)cc1)C1CCc2c(O)cccc2C1 (stereo not given)
 |  |  |  |  | 6.61 | Activity [3]: Active; Activity [5]: inactive; Activity [6]: Active | CCCn1c(=O)c2[nH]c(-c3ccc(OCC(=O)NCCCCC(N)C(=O)NCCCCC(NC(C)=O)C(=O)NCCOCCOCCNC(=O)CCC(=O)NC(CCCCNC(C)=O)C(N)=O)cc3)nc2n(CCC)c1=O (stereo not given)
